High-throughput results deposited in PubChem by several laboratories.
zVAD death inh – L929 zVAD cell death inhibition. L929 zVAD necroptosis rescue, ATP luminescence, 24 h; with zVAD 60 µM. viability rescue, % at 10 µM. 0.38% of 220,000 active;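 active = activation, scaled between plate controls, above about 75%, limit read from the data; inactive = activation under that limit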
TNF death inh – TNF-alpha cell death inhibition in Jurkat FADD-/- cells. Jurkat FADD-/- TNF necroptosis rescue, ATP luminescence, 24 h; 0 = TNF only, 100 = no-TNF cells. activation (protection from cell death), % at 10 µM. 0.068% of 220,000 active;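 active = activation, meaning protection from cell death, of at least 50% relative to plate controls; inactive = activation below 50%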;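 note: necroptosis triggered by 40 ng/mL TNF-alpha added together with compound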
Lipid droplet – modulators of hepatic lipid droplet formation. AML12 mouse hepatocytes, oleate lipid droplets, BODIPY imaging. inhibition, % at 6.5 µM. 0.4% of 240,000 active. AID 1656;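 active = lipid droplet intensity inhibited by at least 50%, with more than 500 cells counted; inconclusive = wells with under 300 cells, treated as cytotoxic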
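System: AML12 hepatocytes (mouse). Probe or stimulus: oleic acid at 100 µM to induce lipid droplet formation. Times: overnight treatment with compound plus oleate. Detection: Image-based BODIPY and DAPI two-channel analysis. Evaluation: percent inhibition of filter-corrected integrated lipid droplet intensity per well.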
Arbovirus anti – blocks arbovirus infection. 0.37% of 200,000 active. AID 1251. inhibition, % at 10 µM. arbovirus infection cell-based antiviral screen; in the data active = inhibition above about 30%
Pf gametocyte – inhibitors of late stage P. falciparum gametocyte viability; P. falciparum stage V gametocytes, ATP luminescence, 24 h; inhibition, % at 10.9 µM; 0.065% of 150,000 active;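 active = inhibition above the mean plus 3 SD of compounds within the control limits, set per campaign, cut at about 38% in these data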
Hep lipid conf – hepatic lipid droplet formation inhibition, confirmed | shares compounds with Lipid droplet | AML12 mouse hepatocytes, BODIPY lipid droplet imaging; droplets induced with 100 µM oleic acid | inhibition, % at 5.2 µM | 65% of 870 active | AID 463183;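 active = inhibition of lipid droplet metric at least 50%, with more than 300 cells in each of four replicates; inconclusive = wells under 300 cells, flagged as toxic or low count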
AML12 cytotox – counter-screen for cytotoxicity in AML12 mouse hepatocytes; shares compounds with Lipid droplet; AID 463200; DAPI nuclear morphology cytotoxicity imaging; hits give high values; cells fed 100 µM oleate overnight; 3% of 870 active; z-score at 5 µM; in the data active = z-score above about 6.3;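 note: compound exposure lasted overnight at 37 °C before fixation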
AML12 tox conf – confirmation of cytotoxicity in AML12 mouse hepatocytes; shares compounds with Lipid droplet; AML12 mouse hepatocyte viability, ATP luminescence; cells loaded with 100 µM oleic acid; cytotoxicity, % at 50 µM; 530 tested, under 10 active;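 active = cytotoxicity above 50% in each of four replicates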;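 note: compound exposure lasted overnight at 37 °C before the ATP read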
Hits are given with their value; i = inactive; ? = inconclusive; nt = no result given. Hits are enriched below; roughly 0.91% of the tested compounds scored in any of these assays.

SMILES	zVAD death inh	TNF death inh	Lipid droplet	Arbovirus anti	Pf gametocyte	Hep lipid conf	AML12 cytotox	AML12 tox conf
CC(/C=N\NC(=O)c1ccc2c(c1)OCO2)c1ccccc1 (configuration not stated)	nt	nt	i	nt	nt	nt	nt	nt
COc1ccc(NC(=O)C(c2ccc(Cl)cc2)C(C)C)cn1 (configuration not stated)	nt	nt	i	nt	nt	nt	nt	nt
COC(=O)[C@@H]1C[C@@]2(O)[C@H](O)[C@H](O)[C@H](O)C[C@H]2N1Cc1cc(F)ccc1F	i	i	50.3	nt	nt	i	i	nt
Cc1ccccc1C(=O)NC1CCN(CC(=O)Nc2ccccc2Cl)CC1	nt	nt	i	nt	i	nt	nt	nt
Cc1ccccc1N1CCN(C(=S)c2ccc(-c3ccc([N+](=O)[O-])cc3)o2)CC1	i	i	86	nt	i	69	i	nt
CC(C)n1cnc2cc(NCc3ccccn3)ccc21	i	i	i	i	nt	nt	nt	nt
CCOc1ccc2ccccc2c1/C=N/NC(=O)CNC(=O)C(c1ccccc1)c1ccccc1	i	i	82.1	i	nt	91.6	i	i
O=S(=O)(CC(CN1CCOCC1)N1CCOCC1)c1ccccc1 (configuration not stated)	i	i	i	i	i	nt	nt	nt
Cc1ccc(CN2CCN(c3ccccc3)CC2)o1	nt	nt	75.1	nt	i	i	i	nt
CCc1ccc2nc(N3C(=O)C(O)=C(C(=O)c4ccco4)C3c3cccs3)sc2c1 (configuration not stated)	i	i	i	i	nt	nt	nt	nt
Cn1c(=O)c(=O)n(C)c2cc(N3CCOCC3)c(NS(=O)(=O)c3ccc(F)c(Cl)c3)cc21	nt	nt	i	nt	nt	nt	nt	nt
CCC1=NN=C(c2ccc(F)cc2)C(c2c[nH]c3ccccc23)N1O (configuration not stated)	nt	i	64.7	i	nt	i	i	nt
CC1(C)CC(=O)C=C(Nc2ccc(Cl)c(Br)c2)C1	nt	nt	i	nt	nt	nt	nt	nt
COc1cccc(C(=O)NC2CCCc3c2cnn3-c2ccc(C)c(C)c2)c1OC (configuration not stated)	nt	nt	i	nt	nt	nt	nt	nt
O=C(CN1C(=O)COc2ccccc21)Nc1ccc(N2CCOCC2)cc1	nt	nt	i	nt	nt	nt	nt	nt
COc1ccc(/C=C(\NC(=O)c2cccs2)C(=O)NN)cc1OC	nt	nt	i	nt	nt	nt	nt	nt
CCOc1nc(-c2ccncc2)nc2ccccc12	i	i	53.0	i	i	i	i	nt
Clc1ccc(OCc2nnc3n2CCCCC3)c(Cl)c1	i	i	i	nt	i	nt	nt	nt
COc1ccc(CNC(=O)N2CCN(S(=O)(=O)c3ccc(C)cc3C)CC2)cc1	nt	nt	82.2	nt	nt	79.3	i	i
O=C(CSc1nnc(CNC(=O)c2ccc(F)cc2)o1)Nc1nccs1	nt	nt	i	nt	nt	nt	nt	nt
Cc1cc(OCC(=O)NC2CC2)c2c(C)cc(=O)oc2c1	nt	nt	61.1	nt	nt	i	i	nt
CCCSC(=O)N(CC)CC(=O)Nc1c(CC)cccc1CC	i	i	63.8	i	nt	90.1	i	i
CCNC(=S)N1CCc2cc(OC)c(OC)cc2C1COc1ccccc1OC (configuration not stated)	i	i	62.1	i	i	92.8	i	i
Cc1cccc2sc(NC(=O)C3=NN(c4ccccc4)C(=O)CC3)nc12	i	i	i	i	i	nt	nt	nt
COc1ccc(NC(=O)CN2C(=O)NC(c3ccccc3)(c3ccccc3)C2=O)cc1OC	nt	nt	105.0	nt	nt	103.4	i	i
SMILES	zVAD death inh	TNF death inh	Lipid droplet	Arbovirus anti	Pf gametocyte	Hep lipid conf	AML12 cytotox	AML12 tox conf
Cc1ccc(NC(=O)CCCc2c[nH]c3ccccc23)nc1	nt	nt	83	nt	nt	i	i	nt
COc1ccc(NC(=O)[C@H](C)NC(=O)[C@@H]2Cc3ccccc3CN2C(=O)OC(C)(C)C)cc1	nt	nt	55	nt	nt	91	i	i
CCCCCCc1cc2cc(C(=O)Nc3cccc(OC)c3)c(=O)oc2cc1O	i	i	i	i	nt	nt	nt	nt
Cc1ccc(NC(=S)NC(=O)c2ccccc2)cc1NC(=S)NC(=O)c1ccccc1	i	i	i	nt	nt	nt	nt	nt
Clc1cccc(Nc2nc(-c3ccncc3)cs2)c1	i	i	91	i	i	i	17	nt
Cc1ccc2nc(=O)c(NNc3ccccc3)cnc2c1	nt	i	51.7	i	nt	i	i	i
O=C(CNc1cc(S(=O)(=O)N2CCCC2)ccc1OCC(F)(F)F)Nc1cccc(C(F)(F)F)c1	i	i	54	i	i	i	i	nt
Cc1ccc(NC(=O)c2cccc(C(=O)Nc3ccc(C)cc3C(=O)O)c2)c(C(=O)O)c1	nt	nt	i	nt	nt	nt	nt	nt
CCCC1(c2ccccc2)NC(=O)N(CC(=O)Nc2cc(C)ccc2OC)C1=O (configuration not stated)	nt	nt	55.9	nt	nt	87.4	i	i
COC(=O)[C@H](Cc1c[nH]c2ccccc12)NC(=O)CCCc1c[nH]c2ccccc12	nt	nt	60	nt	nt	i	i	i
COc1ccc(N(Cc2cc(=O)[nH]c3ccccc23)C(C)=O)cc1	nt	nt	75	nt	nt	i	i	nt
CN(C)CCCN(C(=O)c1ccc2ccccc2c1)c1nc2cc3c(cc2s1)OCO3	nt	nt	55	nt	nt	i	i	nt
CCN1CCN(c2cc(C(C)(C)C)nc3c(-c4ccccc4)c(C)nn23)CC1	i	i	i	i	nt	nt	nt	nt
COCCNC(=O)C(=O)Nc1cc2c3c(c1)CCC(=O)N3CCC2	nt	nt	i	nt	nt	nt	nt	nt
O=C(C[C@H]1C/C=C\CC[C@H](Cc2ccc(F)cc2)C(=O)OC[C@H]2CCCN2C1=O)NCCO	nt	nt	nt	nt	i	nt	nt	nt
CCC(C)(C)NC(=O)C(c1ccc(C)cc1)N(CC1CCCO1)C(=O)CCC(=O)Nc1ccccn1 (configuration not stated)	nt	nt	61	nt	nt	i	i	nt
COC(=O)COc1cccc(NC(=O)c2ccc(C)cc2)c1	i	i	nt	i	i	nt	nt	nt
Cc1cccc2cc3ccccc3nc12	nt	nt	nt	nt	i	nt	nt	nt
COc1ccc(Cl)cc1NC(=O)CN1C(=O)NC2(CCCC2)C1=O	nt	nt	87.8	nt	nt	91.2	i	i
CCN(CC)c1ccc(/C=C2\CCC(/C=C(\C#N)C(=O)Nc3ccccc3F)=C2N2CCOCC2)cc1	i	i	100.7	i	i	95.9	i	i
COc1cccc(N2CCN(CC(=O)Nc3nnc(-c4ccccc4)s3)CC2)c1	i	i	59.2	i	i	95.2	i	i
Cc1ccc(NC(=O)Cn2nnc(C(=O)NCCc3ccccc3)c2N)c(C)c1	nt	nt	i	nt	nt	nt	nt	nt
COc1ccc(OC)c(NC(=O)CCCNC(=O)c2ccc(Cl)cc2)c1	nt	nt	58.4	nt	nt	73.0	i	i
CCN(CC(=O)Nc1ccccc1C(F)(F)F)C(=O)c1cc(-c2cccs2)nn1-c1ccccc1	nt	nt	64.9	nt	nt	103.3	i	i
O=C(Nc1ccccc1Cl)NC1(C(=O)NCc2cccnc2)CCCCC1	nt	nt	i	nt	nt	nt	nt	nt
Cc1ccc(S(=O)(=O)N2CCCCC2)cc1C(=O)N(C)CCOc1ccccc1	nt	nt	62	nt	nt	i	i	nt
Cc1cccc(Nc2nc(-c3ccncc3)cs2)c1	i	i	?	i	nt	nt	nt	nt
